# 697 NFkB inh: inhibitors of PMA/ionomycin-induced NF-kB reporter, 697 cells, primary screen, B-cell NF-kB inhibitor project, cell-based, luminescence, uHTS | 697 B-cell NF-kB luciferase reporter, 16 h | inhibition, % at 4 µM | 330,000 compounds, 0.33% hits | AID 435022, 2010; in the data active = inhibition above about 35%
# Jurkat NFkB inh: inhibitors of induced NF-kB luciferase reporter, primary screen, TCR NF-kB activation inhibitor project, cell-based, luminescence, uHTS | AID 435003, 2010 | 330,000 compounds, 0.53% hits | inhibition, % at 4 µM | Jurkat, PMA/ionomycin-induced NF-kB luciferase reporter; in the data active = inhibition above about 50%
# CHOP inh: inhibitors of CHOP promoter induction, primary screen, cell-based, unfolded protein response, luciferase reporter | CHO-K1 CHOP-promoter luciferase, tunicamycin-induced, 15-18 h | inhibition, % at 10 µM | 220,000 compounds, 3.8% hits | AID 2732, 2010;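 active = compounds that reduced the stress-induced luciferase reporter signal by more than about 70% of percent inhibition, limit read from the data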;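 also: 0% = tunicamycin plus vehicle and 100% = wells without tunicamycin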
# XBP1 UPR activ: activators of adaptive XBP1 UPR arm, primary screen, cell-based, CHO-XBP1 luciferase reporter, luminescence, uHTS; activation, % at 20 µM; IRE1-XBP1 UPR activation; percent of tunicamycin response, DMSO as zero; 330,000 compounds, 0.33% hits; AID 463104, 2010;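 active = versus positive control, 20 µM dose yields 30% or more activation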;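 also: 100% = tunicamycin at 10 µg/mL and 0% = DMSO only wells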
#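 incubation = overnight seeding at 37 °C, 6 h compound treatment at 37 °C | assay system = CHO-XBP1 cells stably carrying IRE1-XBP1-driven luciferase reporter | input = 1000 cells per well | detection = luciferase luminescence | dosing = single point, 20 µM final compound, 1% DMSO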
# UPR CHOP act: activators of apoptotic CHOP UPR arm, primary screen, cell-based, CHO-CHOP luciferase reporter, luminescence, uHTS | UPR activation; percent of tunicamycin response over DMSO baseline | activation, % at 10 µM | 330,000 compounds, 0.34% hits | AID 449763, 2010;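 active = at 10 µM dose, activation of 40% or more, normalized to positive control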;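 also: 100% = tunicamycin at 10 µg/mL and 0% = DMSO alone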
#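 System: CHO-CHOP luciferase reporter cell line; amount: 500 cells/well; buffer or medium: F12 medium containing 10% fetal bovine serum; incubation: 6 h compound exposure at 37 °C after overnight seeding; measured by: luciferase luminescence after 10 min with Steady-Glo reagent; evaluation: % reporter activation, DMSO baseline versus tunicamycin full activation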
# Gli-Sufu block: Gli-Sufu pathway antagonists, primary screen, luciferase luminescence, Sufu-KO-LIGHT cells, uHTS; Sufu-KO-LIGHT fibroblasts, Gli luciferase reporter luminescence; inhibition, % at 5 µM; 340,000 compounds, 0.74% hits; AID 588413, 2011;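 active = inhibition above about 55%, limit read from the data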;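 also: 0% = DMSO-treated cells and 100% = wells with medium but no cells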
# The depositor's hits bear a star; · = no result shown. Most compounds without a hit are left out; they make up all but 3.9% or so of the library.
SMILES,697 NFkB inh,Jurkat NFkB inh,CHOP inh,XBP1 UPR activ,UPR CHOP act,Gli-Sufu block
CC(C)(C)NC(=O)CN(C(=O)Cn1nnc(-c2ccc(Cl)cc2)n1)C1CCN(Cc2ccccc2)CC1,-28,12,72*,-1,4,3
CCOC(=O)c1cc(-c2ccccc2)n(CC(=O)Nc2ccc(OC)c(OC)c2)c1C,4,-8,100*,2,-1,-13
Cc1cc(=O)[nH]c(SCC(=O)N2CCN(C(c3ccccc3)c3ccccc3)CC2)n1,12,-5,74*,0,-1,5
Cc1ccc(N=C2NC(=O)/C(=C/c3cn(C)c4ccccc34)S2)cc1C,·,·,76*,·,·,5
Cc1cc(-c2nc3cc(F)ccc3s2)ccc1N,·,·,·,·,·,-79
COC(=O)c1c(NC(=O)CN2CCCc3ccccc32)sc(C)c1C,-16,-14,70*,-2,-3,6
C=CCOc1nc2c(c(=O)n(C)c(=O)n2C)n1Cc1c(Cl)cccc1Cl,-80,-1,86*,4,-2,-24
O=C(O)c1ccc(N/N=C/c2ccncc2)cc1,-43,-9,·,-4,0,-4
CSc1ccc(CN(C)Cc2nc3cc(C(F)(F)F)ccc3c(=O)[nH]2)cc1,18,-2,71*,2,0,43
Cc1cc(C)c(C#N)c(N2CCN(CCOc3ccc(Cl)cc3)CC2)n1,3,-16,75*,-3,-2,8
CCOc1cc(/C=N/NC(=O)c2cc(-c3cccc(OC)c3)nc3ccccc23)ccc1O,-19,-14,·,-1,7,7
O=C(NCC1OCCc2ccccc21)c1ccc(NC(=O)c2ccc(Cl)cc2Cl)cc1 (centres undefined),-21,8,98*,11,1,1
CC1=C(OC(=O)c2ccccc2)C(C)(C)C(c2ccccc2)OC1=O (centres undefined),-3,-8,81*,-5,-1,3
O=C(O)c1cccc(S(=O)(=O)Nc2cccc(S(=O)(=O)N3CCCC3)c2)c1,8,-3,·,-1,0,-6
CCOc1ccc(C(=O)Nc2ccc3c(c2)OCCO3)cc1,-106,-106,·,-7,-2,-124
COc1ccc(-n2cnc3scc(-c4ccc(OC)c(OC)c4)c3c2=O)cc1,15,7,76*,1,0,-1
Cc1ccc2nc(-c3ccc(NC(=O)CN4C(=O)c5ccccc5C4=O)cc3)sc2c1,-97,-108,26,10,3,-105
CCOC(=O)Cc1cnc(NC(=O)NC(C(=O)OCC)(c2ccccc2)C(F)(F)F)s1 (centres undefined),13,3,85*,5,3,-9
CC1CN(c2nc(-c3ccccc3)nc3ccccc23)CC(C)O1 (centres undefined),-32,-6,82*,0,-1,2
CC1CC(=O)c2c(cc3c(-c4c(O)cc(O)c5c(O)c6c(cc45)OC(C)CC6=O)c(O)cc(O)c3c2O)O1 (centres undefined),-1,-3,82*,14,10,23
Cc1cc(C)c(C)c(S(=O)(=O)N2CCC(C(=O)Nc3ccncc3)CC2)c1C,-1,15,·,-5,-1,16
CCOc1ccc(C(=O)Nc2ccc(NC(=O)c3ccco3)c(Cl)c2)cc1Br,11,-2,41,3,1,-1
COc1cccc(CNC(=O)COC(=O)CCc2cc(OC)c(OC)c(OC)c2)c1,-3,0,·,2,-1,-1
CCOc1ccc(/C=N/NC(=O)Cc2csc(Nc3cccc(C(F)(F)F)c3)n2)c(OCC)c1,-9,-10,21,-1,4,-7
COc1ccc(C(=O)OC(C(=O)c2ccccc2)c2ccccc2)cc1 (centres undefined),31,2,72*,-2,-2,-5
SMILES,697 NFkB inh,Jurkat NFkB inh,CHOP inh,XBP1 UPR activ,UPR CHOP act,Gli-Sufu block
CCCc1cc2c(cc1NC(=O)c1ccc(Br)cc1)OCO2,9,6,83*,8,1,-2
CCc1cc2c(N3CCN(c4ccccc4)CC3)ncnc2s1,-7,6,77*,3,-1,4
COc1cccc(C(=O)Nc2ccc3c(c2)CCCN3C(=O)c2cccs2)c1OC,-45,-9,·,-2,3,-9
Cc1ccc2nc(NC(=S)NC(=O)c3ccco3)sc2c1,·,·,-82,·,·,-76
COc1cccc(-c2nc(-c3ccccn3)no2)c1,-41,20,41,-5,-9,-14
COc1cc([C@@H]2c3cc4c(cc3[C@@H](NC3CCN(Cc5ccccc5)CC3)[C@H]3COC(=O)[C@H]23)OCO4)cc(OC)c1O,·,·,-376,·,·,·
Cc1onc(-c2c(Cl)cccc2Cl)c1C(=O)N1CCOCC1,18,-6,·,2,0,-9
COCCN1C(=O)c2cc(C(=O)Nc3ccc(C)c(F)c3)ccc2C1Nc1ccc(C)c(F)c1 (centres undefined),2,-10,46,2,3,-11
C[C@H](CO)N1C[C@H](C)[C@@H](CN(C)S(=O)(=O)c2ccccc2)Oc2c(NC(=O)c3ccncc3)cccc2C1=O,-2,3,·,0,2,-1
CCOC(=O)c1c(NC(=O)COC(=O)c2nc(Cl)ccc2Cl)sc(C(=O)NC)c1C,-10,3,·,2,1,-4
O=C(Nc1ccccc1)N(C1=NCCC1)c1ccc(OC(F)F)cc1,-4,-3,81*,-1,1,-6
Cc1nn2c(NCCCN(C)C)c3c(nc2c1-c1ccccc1)CCC3,16,-5,93*,2,0,17
O=C(Nc1cccc2ccccc12)N(CCO)C1CCS(=O)(=O)C1 (centres undefined),-16,-1,·,-11,1,-3
O=C(NCc1ccccc1)C1=C[C@@H](C2CC2)C[C@@H](OCc2ccc(CO)cc2)O1,11,16,25,-3,0,30
CCOC(=O)c1c(C)[nH]c(C(=O)OCC(=O)Nc2cc(Cl)ccc2OC)c1C,16,7,78*,2,3,5
CCN1C(=NCc2ccco2)N[C@@H](c2cccc(F)c2)C(C(=O)OC)=C1C,-31,-15,·,-1,-2,-1
Cc1ccnc(N2C(=O)c3ccccc3C2=O)c1,-3,3,·,-1,-1,20
C#CCOc1ccc(C2C3=C(COC3=O)Nc3cc4c(cc32)OCO4)cc1OC (centres undefined),·,·,-40,·,·,-19
CCNC(=S)N/N=C1\C(=O)c2cccc3cccc1c23,7,-3,-10,0,2,16
CSc1ccc(C2C(C#N)=C(N)Oc3c2ccc(=O)c2c(C)oc(C)c32)cc1 (centres undefined),-7,-18,83*,-1,-4,8
COCCNC(=O)C(c1ccc(C)cc1)N(Cc1ccco1)C(=O)CCC(=O)Nc1ccccn1 (centres undefined),3,3,·,-3,0,-32

# Screens from PubChem BioAssay.
